Data set [1] deals with Trypanosoma brucei rhodesiense. Briefly: Antitrypanosomal activity against Trypanosoma brucei rhodesiense STIB 900 infected acute mouse model assessed as survival time at 1 mg/kg, ip administered daily for 4 days. The format is functional. To be noted: route intraperitoneal. The method in brief:
(§1)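 STIB900 acute mouse model of T. b. rhodesiense infection, with intraperitoneal dosing. Read-out is the average days of survival of treated mice. Cures are counted as mice that survive and stay parasite-free for 60 days.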

Data set [2] has as its system Trypanosoma brucei rhodesiense. Briefly: Antitrypanosomal activity against Trypanosoma brucei rhodesiense STIB 900 infected acute mouse model assessed as survival time at 5 mg/kg, ip administered daily for 4 days. Particulars: route intraperitoneal. The format is functional. The method in brief: as §1
Data set [3] relates to Trypanosoma brucei rhodesiense. Briefly: Antitrypanosomal activity against Trypanosoma brucei rhodesiense STIB 900 infected acute mouse model assessed as survival time at 10 mg/kg, ip. Particulars: route intraperitoneal. The format is functional. The method in brief:
as §1

For another data set, the system named is L6. Briefly: Cytotoxicity against rat L6 cells. The format is cell-based. In a few lines:
(§2)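 IC50 values in µM, each the average of duplicate determinations. Parasites were T. b. rhodesiense STIB900 and axenic amastigotes of L. donovani MHOM/SD/62/1S-CL2D. Cytotoxicity was run on rat L6 myoblast cells.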

Data set [4] has as its system Trypanosoma brucei rhodesiense. Briefly: Antitrypanosomal activity against Trypanosoma brucei rhodesiense STIB 900 bloodstream trypomastigotes. Type of data set: functional, organism-based. The method in brief: as §2
Data set [5] is described as follows: Selectivity index, ratio of IC50 for rat L6 cells to IC50 for Trypanosoma brucei rhodesiense STIB 900. To be noted: read-out: Ratio IC50. The format is toxicity, cell-based. In a few lines: (§3)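 Ratio of the L6 rat myoblast cytotoxicity IC50 to the IC50 against the parasite named in the line. Each IC50 is the average of duplicate determinations.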
Another data set relates to Plasmodium falciparum. Briefly: Antiplasmodial activity against chloroquine-resistant Plasmodium falciparum K1. Type of data set: functional, organism-based. The method in brief:
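In vitro IC50 against chloroquine-resistant P. falciparum K1, reported as the average of duplicate determinations.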

Data set [6] is described as follows: Selectivity index, ratio of IC50 for rat L6 cells to IC50 for chloroquine-resistant Plasmodium falciparum K1. Type of data set: toxicity, cell-based. Particulars: read-out: Ratio IC50. The method in brief:
as §3

The subject of a further data set is Leishmania donovani. Briefly: Antileishmanial activity against Leishmania donovani MHOM/SD/62/1S-CL2D axenic amastigotes. Type of data set: functional, organism-based. In a few lines:
as §2

Data set [7] can be described thus: Selectivity index, ratio of IC50 for rat L6 cells to IC50 for Leishmania donovani MHOM/SD/62/1S-CL2D. Type of data set: toxicity, cell-based. Particulars: read-out: Ratio IC50. In a few lines:
as §3

In data set [8] the test system is Trypanosoma brucei rhodesiense. Briefly: Antitrypanosomal activity against Trypanosoma brucei rhodesiense STIB 900 infected acute mouse model assessed as cured mouse at 5 mg/kg, ip daily for 4 days. Type of data set: functional, organism-based. On the set-up: dose 5 mg/kg. The method in brief:
(§4)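 STIB900 acute mouse model of trypanosomiasis with intraperitoneal dosing. The regimens were daily for 4 days at 20, 5 or 1 mg/kg, or a single 10 mg/kg dose. A cure is a mouse that survives and is parasite-free for 60 days. Average days of survival are also recorded.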

Data set [9] relates to Trypanosoma brucei rhodesiense. Kind of data set: Antitrypanosomal activity against Trypanosoma brucei rhodesiense STIB 900 infected acute mouse model assessed as cured mouse at 1 mg/kg, ip daily for 4 days. The format is functional, organism-based. On the set-up: dose 1 mg/kg. The method in brief:
as §4

Data set [10] concerns Trypanosoma brucei rhodesiense. Briefly: Antitrypanosomal activity against Trypanosoma brucei rhodesiense STIB 900 infected acute mouse model assessed as survival time at 2 mg/kg, ip administered daily for 4 days. The format is functional. To be noted: route intraperitoneal.
Data set [11] relates to Trypanosoma brucei rhodesiense. Briefly: Antitrypanosomal activity against Trypanosoma brucei rhodesiense STIB 900 infected acute mouse model assessed as cured mouse at 8 mg/kg, ip daily for 4 days. Type of data set: functional, organism-based. On the set-up: dose 8 mg/kg.
Data set [12] deals with Trypanosoma brucei rhodesiense. Kind of data set: Antitrypanosomal activity against Trypanosoma brucei rhodesiense STIB 900 infected acute mouse model assessed as cured mouse at 2 mg/kg, ip daily for 4 days. The format is functional, organism-based. On the set-up: dose 2 mg/kg.
The subject of data set [13] is Trypanosoma brucei rhodesiense. Kind of data set: Antitrypanosomal activity against Trypanosoma brucei rhodesiense STIB 900 infected acute mouse model assessed as survival time at 8 mg/kg, ip administered daily for 4 days. The format is functional. To be noted: route intraperitoneal.
For data set [14], the system named is Trypanosoma brucei rhodesiense. Kind of data set: Antitrypanosomal activity against Trypanosoma brucei rhodesiense STIB 900 infected acute mouse model assessed as cured mouse at 10 mg/kg, ip. Type of data set: functional, organism-based. On the set-up: dose 10 mg/kg. In a few lines:
as §4

The test system of data set [15] is Trypanosoma brucei rhodesiense. Kind of data set: Antitrypanosomal activity against Trypanosoma brucei rhodesiense STIB 900 infected acute mouse model assessed as survival time at 20 mg/kg, ip administered daily for 4 days. The format is functional. To be noted: route intraperitoneal. In a few lines:
as §1

The test system of data set [16] is Trypanosoma brucei rhodesiense. Briefly: Antitrypanosomal activity against Trypanosoma brucei rhodesiense STIB 900 infected acute mouse model assessed as cured mouse at 20 mg/kg, ip daily for 4 days. The format is functional, organism-based. On the set-up: dose 20 mg/kg. The method in brief:
as §4

For orientation: IC50 means the concentration that inhibits the measured activity by half. Read a low IC50 as greater potency in that assay.

Active and inactive are the calls of the source. The rule behind the calls is not given here.

As to `COc1cc(C(=N)N)cc2cc(-c3ccc(C(=N)N)cc3)oc12`, the values for the Survival in [1], in [2] and in data set [3] were 27.3 days, >60 days and >44 days, respectively. Besides, the IC50 in the data set with L6 is 30700 nM; in data set [4] it was 6 nM; in the data set on Plasmodium falciparum, 6 nM; in the data set with Leishmania donovani, 3000 nM. In addition, the selectivity ratio came to 5120 in data set [5], 5120 in [6] and 10 in data set [7]. Besides, in data set [8], the result was Active. Also, the result in data set [9] was inactive.

Turning to `Nc1nc(N)nc(Nc2ccc([As]3SCC(CO)S3)cc2)n1` (centres undefined) [MELARSOPROL], the figures for the Survival in data set [10], in data set [1] and in data set [13] were >60 days, >51.5 days and >60 days, respectively. Also, the outcome in data set [11], in data set [12] and in [9] was Active.

Turning to `CC(C)NC(=N)c1ccc(-c2cc3cc(C(=N)NC(C)C)cc(O)c3o2)cc1`, the values for the Survival in data set [1], in data set [2] and in data set [3] were >19.8 days, >60 days and >36.3 days, respectively. For the same molecule, the IC50 with L6 is > 185000 nM; in [4] it was 28 nM; in the data set on Plasmodium falciparum, 56 nM; in the data set with Leishmania donovani it was 20000 nM. The selectivity ratio was > 6610 in data set [5], > 3300 in data set [6] and > 9 in data set [7]. Moreover, the result in [8] was Active. Besides, in data set [9], the outcome was inactive.

For the molecule `CC(C)NC(=N)c1ccc(-c2cc3cc(C(=N)NC(C)C)cc(O)c3o2)c(O)c1`, the Survival in data set [1] is 26.3 days; in data set [2], >60 days; in [3] it was >50.7 days. Moreover, the IC50 was > 179000 nM in the data set with L6, 23 nM in [4], 310 nM in the data set on Plasmodium falciparum and 46000 nM in the data set on Leishmania donovani. The selectivity ratio in data set [5] is > 7780; in data set [6] it was > 577; in data set [7], > 4. For the same molecule, in data set [8], the outcome was Active. For the same molecule, the result in data set [9] was inactive.

Regarding `CC(C)NC(=N)c1ccc(-c2cc3cc(C(=N)NC(C)C)ccc3o2)c(O)c1`, the Survival in data set [1] was 18.5 days; in data set [2], >50.5 days; in [3], 26.8 days. The IC50 in the data set on L6 is > 183000 nM; in data set [4], 21 nM; with Plasmodium falciparum, 28 nM; in the data set on Leishmania donovani, 1800 nM. Moreover, the selectivity ratio in data set [5] was > 8710; in data set [6], > 6540; in data set [7], > 101. In addition, the outcome in data set [9] and in data set [14] was inactive.

For `COc1cc(C2=NCCN2)cc2cc(-c3ccc(C4=NCCN4)cc3)oc12`, the Survival in [15] was 11.5 days. Further, the IC50 in the data set with L6 was 19900 nM; in [4], 124 nM; with Plasmodium falciparum, 32 nM; in the data set with Leishmania donovani, 4500 nM. Also, the selectivity ratio in [5] was 160; in data set [6], 622; in [7], 5. Also, the outcome in data set [16] was inactive.

As for `CC(C)NC(=N)c1ccc(-c2cc3cc(C(=N)NC(C)C)ccc3o2)cc1`, the Survival in data set [1] was 15.3 days; in [2] it was >53 days. In addition, the IC50 in the data set with L6 is > 198000 nM; in data set [4], 125 nM; in the data set on Plasmodium falciparum, 73 nM; in the data set on Leishmania donovani, 1600 nM. The selectivity ratio in data set [5] was > 1580; in [6], > 2710; in [7] it was > 125. Moreover, the outcome in data set [9] and in data set [14] was inactive.

For the molecule `Oc1cc(C2=NCCN2)ccc1-c1cc2cc(C3=NCCN3)ccc2o1`, the Survival is 20 days in [1], >60 days in [2] and 23.5 days in data set [3]. The IC50 is 150000 nM with L6, 8 nM in [4], 6 nM in the data set with Plasmodium falciparum and 5800 nM in the data set on Leishmania donovani. The selectivity ratio in [5] was 18800; in data set [6] it was 25000; in data set [7] it was 26. Moreover, the outcome in data set [9] and in data set [14] was inactive.

In the case of `N=C(N)c1ccc(O)c(-c2cc3cc(C(=N)N)ccc3o2)c1`, the figures for the Survival in data set [1], in [2] and in data set [3] were 26 days, >60 days and >51.5 days, respectively. The IC50 in the data set on L6 is > 217000 nM; in [4], 5 nM; in the data set on Plasmodium falciparum, 793 nM; in the data set with Leishmania donovani, 20000 nM. In addition, the selectivity ratio in [5] was > 43400; in data set [6] it was > 274; in data set [7], > 11. Moreover, the result in data set [8] was Active. Further, the result in data set [9] was inactive.

As for `N=C(N)c1ccc(-c2cc3ccc(C(=N)N)cc3[nH]2)cc1` [DAPI], the Survival in [15] is >60 days; in data set [2] it was >40.8 days. The values for the IC50 (in the data set on L6; in [4]; with Plasmodium falciparum) were 860 nM, 17 nM and 3 nM, respectively. Further, the selectivity ratio in data set [5] amounted to 51; in [6] it was 287. The outcome in [8] was inactive. The outcome in data set [16] was Active.

For the molecule `N=C(N)c1ccc(-c2cc3ccc(C(=N)N)cc3o2)cc1`, the Survival in data set [1] is 26.5 days; in [2] it was >60 days; in [3], >39.5 days. For the same molecule, the IC50 in the data set on L6 amounted to 800 nM; in [4], 7 nM; in the data set with Plasmodium falciparum, 3 nM; in the data set on Leishmania donovani, 3100 nM. The selectivity ratio came to 114 in [5], 267 in data set [6] and 0.3 in data set [7]. Also, the result in [8] was Active. For the same molecule, the outcome in data set [9] was inactive.

These data come from ChEMBL document CHEMBL1142519, “Synthesis and antiprotozoal activity of cationic 2-phenylbenzofurans” (J Med Chem, 2008).
